What was measured:
[1] = molecular target: T1, Mineralocorticoid receptor (Rattus norvegicus, UniProt P22199); test: Antagonist activity at rat mineralocorticoid receptor-ligand binding domain expressed in AH109 yeast cells co expressing pGADT7-hSRC-1 by two hybrid assay; type: cell-based
T1 sequence (P22199 whole entry): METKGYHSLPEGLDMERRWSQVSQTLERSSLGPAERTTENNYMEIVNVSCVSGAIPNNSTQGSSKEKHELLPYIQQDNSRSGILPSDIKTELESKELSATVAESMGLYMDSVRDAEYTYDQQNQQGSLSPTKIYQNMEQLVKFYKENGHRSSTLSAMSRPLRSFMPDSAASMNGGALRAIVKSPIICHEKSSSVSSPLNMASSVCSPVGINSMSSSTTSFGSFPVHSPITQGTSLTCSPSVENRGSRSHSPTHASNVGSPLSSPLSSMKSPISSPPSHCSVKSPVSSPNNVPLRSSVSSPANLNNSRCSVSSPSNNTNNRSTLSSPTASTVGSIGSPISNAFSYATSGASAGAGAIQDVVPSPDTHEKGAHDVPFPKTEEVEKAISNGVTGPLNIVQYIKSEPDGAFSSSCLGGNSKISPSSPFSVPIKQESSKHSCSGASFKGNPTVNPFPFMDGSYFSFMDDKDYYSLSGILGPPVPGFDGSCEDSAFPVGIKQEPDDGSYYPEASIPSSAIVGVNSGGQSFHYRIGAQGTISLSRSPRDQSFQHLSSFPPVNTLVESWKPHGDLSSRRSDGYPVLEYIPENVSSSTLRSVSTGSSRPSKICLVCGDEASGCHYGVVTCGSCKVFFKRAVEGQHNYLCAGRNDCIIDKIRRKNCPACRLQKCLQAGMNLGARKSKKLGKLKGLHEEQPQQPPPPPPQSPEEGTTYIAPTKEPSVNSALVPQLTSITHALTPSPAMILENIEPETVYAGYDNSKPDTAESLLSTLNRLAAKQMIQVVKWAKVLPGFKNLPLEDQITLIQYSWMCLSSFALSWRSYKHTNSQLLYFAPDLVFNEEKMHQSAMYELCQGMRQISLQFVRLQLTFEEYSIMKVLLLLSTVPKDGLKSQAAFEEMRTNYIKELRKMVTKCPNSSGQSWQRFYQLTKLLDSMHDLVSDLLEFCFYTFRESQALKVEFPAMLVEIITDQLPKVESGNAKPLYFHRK
Method in brief: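 Yeast two-hybrid read-out of corticosterone-stimulated interaction between the MR ligand-binding domain and the SRC1 coactivator. Antagonism of this interaction is expressed as IC50.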

Progesterone receptor = molecular target: T2, Progesterone receptor (Homo sapiens, UniProt P06401); test: Inhibition of progesterone receptor ligand binding domain expressed in HEK293T cells; type: cell-based, HEK-293T
T2 sequence (P06401 whole entry): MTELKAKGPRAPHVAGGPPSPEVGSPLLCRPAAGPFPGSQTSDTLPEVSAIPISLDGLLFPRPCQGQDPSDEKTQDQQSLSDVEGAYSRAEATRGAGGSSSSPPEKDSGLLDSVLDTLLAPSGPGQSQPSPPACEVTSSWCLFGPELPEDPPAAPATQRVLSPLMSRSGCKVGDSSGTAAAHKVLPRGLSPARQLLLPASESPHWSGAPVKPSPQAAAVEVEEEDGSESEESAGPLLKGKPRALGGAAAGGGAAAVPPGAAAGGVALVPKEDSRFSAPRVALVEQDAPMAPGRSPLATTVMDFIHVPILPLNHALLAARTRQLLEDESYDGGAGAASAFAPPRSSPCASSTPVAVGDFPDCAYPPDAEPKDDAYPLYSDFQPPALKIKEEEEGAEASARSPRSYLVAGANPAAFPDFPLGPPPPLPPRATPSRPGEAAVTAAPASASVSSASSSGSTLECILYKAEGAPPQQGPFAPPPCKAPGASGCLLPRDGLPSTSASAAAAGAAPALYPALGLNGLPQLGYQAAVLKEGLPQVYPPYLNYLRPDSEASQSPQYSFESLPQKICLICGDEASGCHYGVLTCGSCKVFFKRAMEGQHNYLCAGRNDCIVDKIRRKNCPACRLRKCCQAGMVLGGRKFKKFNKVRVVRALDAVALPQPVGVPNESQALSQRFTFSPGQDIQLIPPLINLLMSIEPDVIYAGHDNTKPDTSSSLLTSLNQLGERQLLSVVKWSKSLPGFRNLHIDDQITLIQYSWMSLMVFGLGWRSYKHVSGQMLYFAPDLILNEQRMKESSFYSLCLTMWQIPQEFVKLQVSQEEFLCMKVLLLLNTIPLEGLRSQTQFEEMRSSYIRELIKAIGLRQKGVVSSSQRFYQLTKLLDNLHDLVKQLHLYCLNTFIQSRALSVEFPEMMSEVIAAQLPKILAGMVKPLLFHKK
Method in brief: (§1)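 Mammalian one-hybrid assay in HEK293T cells transiently co-transfected with a UAS-TK-Luc reporter, pRL-SV40 and a pGAL4 fusion of the receptor LBD (ERα, GR or PR). The read-out is luciferase, measuring antagonism at each receptor.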

Estrogen receptor = molecular target: T3, Estrogen receptor (Homo sapiens, UniProt P03372); test: Inhibition of ERalpha ligand binding domain expressed in HEK293T cells; type: cell-based, HEK-293T; method in brief: as §1
T3 sequence (P03372 whole entry): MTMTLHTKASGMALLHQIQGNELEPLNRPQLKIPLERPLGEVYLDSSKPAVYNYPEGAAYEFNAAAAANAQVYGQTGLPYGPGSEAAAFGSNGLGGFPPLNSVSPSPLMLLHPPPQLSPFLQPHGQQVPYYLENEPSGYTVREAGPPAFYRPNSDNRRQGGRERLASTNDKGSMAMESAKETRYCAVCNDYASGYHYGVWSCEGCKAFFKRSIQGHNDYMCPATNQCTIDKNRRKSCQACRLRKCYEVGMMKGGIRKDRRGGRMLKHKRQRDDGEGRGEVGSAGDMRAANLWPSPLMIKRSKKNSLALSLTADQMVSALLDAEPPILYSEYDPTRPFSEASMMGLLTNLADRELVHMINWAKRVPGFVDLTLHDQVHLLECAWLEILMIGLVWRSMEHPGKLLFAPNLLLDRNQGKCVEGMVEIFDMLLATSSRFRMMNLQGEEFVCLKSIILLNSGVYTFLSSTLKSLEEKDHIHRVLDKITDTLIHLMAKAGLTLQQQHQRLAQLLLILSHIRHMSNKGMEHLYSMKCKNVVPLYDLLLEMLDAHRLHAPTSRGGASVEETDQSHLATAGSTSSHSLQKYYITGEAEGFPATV

Glucocorticoid receptor = molecular target: T4, Glucocorticoid receptor (Homo sapiens, UniProt P04150); test: Inhibition of glucocorticoid receptor ligand binding domain expressed in HEK293T cells; type: cell-based; settings: hek-293t; method in brief: as §1
T4 sequence (P04150 whole entry): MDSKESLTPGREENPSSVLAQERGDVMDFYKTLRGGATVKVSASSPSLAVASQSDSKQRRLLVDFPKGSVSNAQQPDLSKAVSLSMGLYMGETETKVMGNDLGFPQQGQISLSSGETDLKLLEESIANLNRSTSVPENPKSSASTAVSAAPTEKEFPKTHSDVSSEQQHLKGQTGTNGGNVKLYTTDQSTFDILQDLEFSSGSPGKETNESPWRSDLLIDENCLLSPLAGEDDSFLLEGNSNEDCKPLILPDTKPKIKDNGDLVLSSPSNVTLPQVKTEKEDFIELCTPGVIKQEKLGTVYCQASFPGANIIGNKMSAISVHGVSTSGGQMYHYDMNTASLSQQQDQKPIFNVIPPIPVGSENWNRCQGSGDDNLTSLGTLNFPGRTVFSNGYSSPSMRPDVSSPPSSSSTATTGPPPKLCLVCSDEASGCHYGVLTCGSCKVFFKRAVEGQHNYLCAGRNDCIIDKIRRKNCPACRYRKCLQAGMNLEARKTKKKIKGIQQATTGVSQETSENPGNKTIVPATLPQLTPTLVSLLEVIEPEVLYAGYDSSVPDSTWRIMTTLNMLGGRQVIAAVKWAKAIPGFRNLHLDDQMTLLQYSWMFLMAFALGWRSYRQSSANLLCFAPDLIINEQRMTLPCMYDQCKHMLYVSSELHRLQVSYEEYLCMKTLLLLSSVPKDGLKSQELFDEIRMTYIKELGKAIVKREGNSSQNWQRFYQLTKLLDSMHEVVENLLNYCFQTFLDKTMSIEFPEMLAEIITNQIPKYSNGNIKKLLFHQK

Structure (SMILES)	IC50 [1]	further results
C[C@@H]1CCCCCCCc2cc(O)cc(O)c2C(=O)O1		IC50 ([1]; read-out: IC50): 8.93 µM
CC(=O)Oc1cc2c(c(OC(C)=O)c1)C(=O)OCCCCCCCC2		IC50 (Progesterone receptor; hek-293t): Not Active; IC50 ([1]; read-out: IC50): 1.11 µM; IC50 (Estrogen receptor; hek-293t): Not Active; IC50 (Glucocorticoid receptor): Not Active
CC(=O)Oc1cc2c(c(OC(C)=O)c1)C(=O)OCCCCCCCCC2		IC50 (Progesterone receptor; read-out: IC50): 3.06 µM; IC50 ([1]; read-out: IC50): 0.82 µM; IC50 (Estrogen receptor; hek-293t): Not Active; IC50 (Glucocorticoid receptor): Not Active
C[C@@H]1CCCCCCCc2cc(OCc3ccccc3)cc(O)c2C(=O)O1	Not Active	
COc1cc2c(c(OC)c1)C(=O)O[C@H](C)CCCCCCC2	Not Active	
COc1cc(O)c2c(c1)CCCCCCC[C@@H](C)OC2=O	Not Active	
C[C@@H]1CCCCCCCc2cc(OC(=O)c3ccccc3)cc(OC(=O)c3ccccc3)c2C(=O)O1	Not Active	
CCOc1cc(O)c2c(c1)CCCCCCC[C@@H](C)OC2=O	Not Active	
Cc1ccc(S(=O)(=O)Oc2cc3c(c(OS(=O)(=O)c4ccc(C)cc4)c2)C(=O)O[C@H](C)CCCCCCC3)cc1		IC50 ([1]; read-out: IC50): 6.51 µM
O=C1OCCCCCCCCCc2cc(O)cc(O)c21	Not Active	
C=CCOc1cc(O)c2c(c1)CCCCCCC[C@@H](C)OC2=O	Not Active	
CCCC(=O)Oc1cc2c(c(OC(=O)CCC)c1)C(=O)O[C@H](C)CCCCCCC2	Not Active	
COc1cc2c(c(OC)c1)C(=O)O[C@H](C)CCC/C=C/CC2	Not Active	
CCCOc1cc2c(c(OCCC)c1)C(=O)O[C@H](C)CCCCCCC2	Not Active	
C=CCOc1cc2c(c(OCC=C)c1)C(=O)O[C@H](C)CCCCCCC2	Not Active	
CCCCOc1cc2c(c(OCCCC)c1)C(=O)O[C@H](C)CCCCCCC2	Not Active	
COc1cc(O)cc2c1C(=O)O[C@H](C)CCCCCCC2	Not Active	

Structure (SMILES)	IC50 [1]	further results
C=CCCC[C@@H](C)OC(=O)c1c(CCC=C)cc(OC)cc1OC	Not Active	
CCC(=O)Oc1cc2c(c(OC(=O)CC)c1)C(=O)O[C@H](C)CCCCCCC2		IC50 ([1]; read-out: IC50): 31.7 µM
C[C@@H]1CCCCCCCc2cc(OCc3ccc([N+](=O)[O-])cc3)cc(OCc3ccc([N+](=O)[O-])cc3)c2C(=O)O1	Not Active	
COc1cc2c(c(OC)c1)C(=O)O[C@H](C)CCC/C=C\CC2		IC50 ([1]; read-out: IC50): 16.6 µM
C[C@@H]1CCCCCCCc2cc(OC(=O)c3ccc(Br)cc3)cc(OC(=O)c3ccc(Br)cc3)c2C(=O)O1	Not Active	
O=C1OCCCCCCCc2cc(O)cc(O)c21	Not Active	
C[C@@H]1CCCCCCCc2cc(OC(=O)c3ccc(Cl)cc3)cc(OC(=O)c3ccc(Cl)cc3)c2C(=O)O1	Not Active	
CCCOc1cc(O)c2c(c1)CCCCCCC[C@@H](C)OC2=O	Not Active	
C[C@@H]1CCCCCCCc2cc(OCc3ccccc3)cc(OCc3ccccc3)c2C(=O)O1	Not Active	
O=C1OCCCCCCCCCCc2cc(O)cc(O)c21	Not Active	
CCOc1cc2c(c(OCC)c1)C(=O)O[C@H](C)CCCCCCC2	Not Active	
CC(=O)Oc1cc2c(c(OC(C)=O)c1)C(=O)O[C@H](C)CCCCCCC2		IC50 (Progesterone receptor; hek-293t): Not Active; IC50 ([1]; read-out: IC50): 2.78 µM; IC50 (Estrogen receptor; read-out: IC50): 8.36 µM; IC50 (Glucocorticoid receptor): Not Active
CC(C)C(=O)Oc1cc2c(c(OC(=O)C(C)C)c1)C(=O)O[C@H](C)CCCCCCC2	Not Active	
CC(=O)Oc1cc2c(c(OC(C)=O)c1)C(=O)OCCCCCCC2		IC50 (Progesterone receptor; hek-293t): Not Active; IC50 ([1]; read-out: IC50): 0.58 µM; IC50 (Estrogen receptor; hek-293t): Not Active; IC50 (Glucocorticoid receptor): Not Active
O=C1OCCCCCCCCc2cc(O)cc(O)c21	Not Active	
CC(=O)Oc1cc2c(c(OC(C)=O)c1)C(=O)OCCCCCCCCCC2		IC50 (Progesterone receptor; read-out: IC50): 3.22 µM; IC50 ([1]; read-out: IC50): 2.9 µM; IC50 (Estrogen receptor; read-out: IC50): > 10 µM; IC50 (Glucocorticoid receptor): Not Active

From ChEMBL document CHEMBL1667826, “Synthesis, modification, and evaluation of (R)-de-O-methyllasiodiplodin and analogs as nonsteroidal antagonists of mineralocorticoid receptor” (Bioorg Med Chem Lett, 2011)
